Test results from ChEMBL document CHEMBL1799944, “New 2-heterocyclyl-imidazo[2,1-i]purin-5-one derivatives as potent and selective human A3 adenosine receptor antagonists” (J Med Chem, 2011).

Legend:
Adenosine receptor A3 [1] = target: T1, Adenosine receptor A3 (Homo sapiens, UniProt P0DMS8); assay: Antagonist activity human adenosine A3 receptor expressed in CHO cells assessed as blockade of Cl-IB-MECA-mediated inhibition of forskolin-stimulated [3H]cAMP accumulation after 150 mins by scintillation counter; format: functional, cell-based
T1 sequence (P0DMS8 whole entry): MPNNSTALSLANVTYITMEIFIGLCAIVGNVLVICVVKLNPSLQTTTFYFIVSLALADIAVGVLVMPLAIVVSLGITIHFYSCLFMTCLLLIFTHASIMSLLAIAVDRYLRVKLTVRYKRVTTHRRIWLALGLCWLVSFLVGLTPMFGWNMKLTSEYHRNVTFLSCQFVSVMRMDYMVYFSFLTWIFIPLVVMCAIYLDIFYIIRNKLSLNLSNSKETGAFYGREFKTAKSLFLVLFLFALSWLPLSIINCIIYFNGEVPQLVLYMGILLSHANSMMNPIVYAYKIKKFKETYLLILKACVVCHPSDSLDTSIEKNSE
How it was run: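 hA3-expressing CHO cells (1 x 10^6 cells/assay), preincubated 10 min at 37 °C in saline buffer pH 7.4 with adenosine deaminase 2 IU/mL and Ro 20-1724. Antagonism of 100 nM Cl-IB-MECA inhibition of cAMP in presence of 1 μM forskolin. Stopped with cold TCA. cAMP by [3H]cAMP competition protein binding (4 °C, 150 min), scintillation counting. IC50 from sigmoid nonlinear regression, mean ± SEM.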

[2] = target: T2, Adenosine receptor A2b (Homo sapiens) (UniProt P29275); assay: Antagonist activity human adenosine A2B receptor expressed in CHO cells assessed as inhibition of NECA-mediated [3H]cAMP accumulation at =<5000 nM after 150 mins by scintillation counter; format: functional, cell-based
T2 sequence (whole entry): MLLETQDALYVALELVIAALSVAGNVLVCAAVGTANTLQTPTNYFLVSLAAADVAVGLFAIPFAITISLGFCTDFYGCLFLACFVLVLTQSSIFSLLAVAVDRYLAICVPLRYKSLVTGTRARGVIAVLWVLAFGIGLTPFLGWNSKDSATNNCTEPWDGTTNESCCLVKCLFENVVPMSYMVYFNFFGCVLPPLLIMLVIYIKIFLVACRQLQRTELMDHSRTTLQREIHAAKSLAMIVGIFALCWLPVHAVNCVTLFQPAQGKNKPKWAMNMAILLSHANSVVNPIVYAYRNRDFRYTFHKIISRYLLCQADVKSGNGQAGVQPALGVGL
How it was run: (§1)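 Intact CHO cells expressing hA2B (1 x 10^6 cells/assay), preincubated 10 min at 37 °C in saline buffer pH 7.4 with 2 IU/mL adenosine deaminase and Ro 20-1724. Antagonism of 100 nM NECA-stimulated cAMP rise. Stopped with cold 6% TCA, ether-extracted. cAMP measured by competition binding with [3H]cAMP and beef adrenal binding protein (4 °C, 150 min), charcoal separation, scintillation counting. IC50 by sigmoid nonlinear regression, mean ± SEM.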

Adenosine receptor A2b = target: T3, Adenosine receptor A2b (Homo sapiens, UniProt P29275); assay: Antagonist activity human adenosine A2B receptor expressed in CHO cells assessed as inhibition of NECA-mediated [3H]cAMP accumulation after 150 mins by scintillation counter; format: functional, cell-based; how it was run: as §1
T3 sequence (P29275 whole entry): T2 sequence (whole entry)

Adenosine receptor A3 [3] = target: T1, Adenosine receptor A3; assay: Displacement of [3H]MRE 3008F20 from human adenosine A3 receptor expressed in CHO cells after 120 mins by scintillation spectrometry; format: cell-based
How it was run: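 Membranes from hA3 CHO cells (50 μg protein/assay) in 50 mM Tris HCl, 10 mM MgCl2, 1 mM EDTA pH 7.4, adenosine deaminase-treated. Incubated with 1 nM [3H]MRE 3008F20 and 6-8 ligand concentrations, 120 min at 4 °C. Nonspecific defined with 1 μM MRE 3008F20 (~25% of total). GF/B filtration, three ice-cold washes, scintillation counting. Ki via Cheng-Prusoff; geometric mean, 95% confidence limits, n = 3-6.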

Adenosine receptor A2a [4] = target: T4, Adenosine receptor A2a (Homo sapiens, UniProt P29274); assay: Displacement of [3H]ZM 241385 from human adenosine A2A receptor expressed in CHO cells at <=5000 nM after 60 mins by scintillation spectrometry; format: cell-based
Adenosine receptor A2a [5] = target: T4, Adenosine receptor A2a; assay: Displacement of [3H]ZM 241385 from human adenosine A2A receptor expressed in CHO cells after 60 mins by scintillation spectrometry; format: cell-based
Adenosine receptor A1 = target: T5, Adenosine receptor A1 (Homo sapiens, UniProt P30542); assay: Displacement of [3H]DPCPX from human adenosine A1 receptor expressed in CHO cells after 120 mins by scintillation spectrometry; format: cell-based
T5 sequence (P30542 whole entry): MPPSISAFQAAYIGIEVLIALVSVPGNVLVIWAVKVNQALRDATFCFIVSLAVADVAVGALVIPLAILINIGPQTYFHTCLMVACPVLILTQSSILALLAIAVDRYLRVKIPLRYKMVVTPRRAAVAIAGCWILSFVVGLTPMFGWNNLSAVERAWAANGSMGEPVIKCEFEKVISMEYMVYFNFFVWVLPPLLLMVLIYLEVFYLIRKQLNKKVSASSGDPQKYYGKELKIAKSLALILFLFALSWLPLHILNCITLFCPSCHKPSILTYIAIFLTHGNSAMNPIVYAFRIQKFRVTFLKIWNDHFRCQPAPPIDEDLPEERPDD
How it was run: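 hA1 CHO membranes (50 μg protein/assay) in 50 mM Tris HCl pH 7.4, pretreated with adenosine deaminase 2 UI/mL for 30 min at 37 °C. Incubated with 1 nM [3H]DPCPX plus 6-8 ligand concentrations for 120 min at 25 °C. Nonspecific binding defined with 1 μM DPCPX. Ki from IC50 by Cheng-Prusoff; geometric means with 95% confidence limits.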

[6] = target: Adenosine receptors; A1 & A3 (Homo sapiens) (UniProt P30542+P0DMS8); assay: Ratio of Ki for human adenosine A1 receptor to Ki for human adenosine A3 receptor

T4 sequence (P29274 whole entry): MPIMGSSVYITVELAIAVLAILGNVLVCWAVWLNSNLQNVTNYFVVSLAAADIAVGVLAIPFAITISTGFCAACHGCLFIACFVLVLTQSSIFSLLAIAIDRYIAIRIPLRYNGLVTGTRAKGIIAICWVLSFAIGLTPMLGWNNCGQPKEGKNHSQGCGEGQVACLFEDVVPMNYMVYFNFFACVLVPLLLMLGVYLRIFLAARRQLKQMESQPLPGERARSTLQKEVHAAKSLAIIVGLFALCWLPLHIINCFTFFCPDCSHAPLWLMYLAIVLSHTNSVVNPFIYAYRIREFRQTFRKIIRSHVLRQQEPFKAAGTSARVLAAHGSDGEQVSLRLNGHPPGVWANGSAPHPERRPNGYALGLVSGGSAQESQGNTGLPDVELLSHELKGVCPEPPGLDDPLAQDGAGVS

SMILES	IC50 (Adenosine receptor A3 [1])	inhibition [2]	IC50 (Adenosine receptor A2b)	Ki (Adenosine receptor A3 [3])	inhibition (Adenosine receptor A2a [4])	Ki (Adenosine receptor A2a [5])	Ki (Adenosine receptor A1)	Ratio Ki [6]
C=CCN1C(=O)N2C[C@@H](C)N=C2c2[nH]c(-c3cc(C)nn3C)nc21	35.9 nM	10%	> 5000 nM	5.04 nM	1%	> 5000 nM	2510 nM	–
C=CCN1C(=O)N2C[C@H](C)N=C2c2[nH]c(-c3cc(C)nn3C)nc21	40.9 nM	12%	> 5000 nM	6.03 nM	4%	> 5000 nM	1960 nM	–
CC[C@@H]1CN2C(=O)N(Cc3ccccc3)c3nc(-c4cc(C)nn4C)[nH]c3C2=N1	–	10%	> 5000 nM	12.6 nM	3%	> 5000 nM	803 nM	–
CC[C@H]1CN2C(=O)N(Cc3ccccc3)c3nc(-c4cc(C)nn4C)[nH]c3C2=N1	–	13%	> 5000 nM	13.2 nM	4%	> 5000 nM	545 nM	–
C=CCN1C(=O)N2C[C@@H](CC)N=C2c2[nH]c(-c3cc(OC)nn3C)nc21	23.4 nM	21%	> 5000 nM	1.46 nM	13%	> 5000 nM	2520 nM	–
C=CCN1C(=O)N2C[C@H](CC)N=C2c2[nH]c(-c3cc(OC)nn3C)nc21	10.5 nM	14%	> 5000 nM	2.37 nM	15%	> 5000 nM	1080 nM	–
COc1cc(-c2nc3c([nH]2)C2=N[C@H](C)CN2C(=O)N3Cc2ccccc2)n(C)n1	15.9 nM	19%	> 5000 nM	2.38 nM	11%	> 5000 nM	2550 nM	–
COc1cc(-c2nc3c([nH]2)C2=N[C@@H](C)CN2C(=O)N3Cc2ccccc2)n(C)n1	17.5 nM	22%	> 5000 nM	2.52 nM	1%	> 5000 nM	1730 nM	–
Cc1cc(-c2nc3c([nH]2)C2=NC(C)CN2C(=O)N3Cc2ccccc2)n(C)n1 (racemic)	–	8%	> 5000 nM	17.2 nM	1%	> 5000 nM	> 5000 nM	> 290
CCC1CN2C(=O)N(Cc3ccccc3)c3nc(-c4cc(C)nn4C)[nH]c3C2=N1 (racemic)	–	20%	> 5000 nM	10.3 nM	5%	> 5000 nM	615 nM	60
C=CCN1C(=O)N2CC(CC)N=C2c2[nH]c(-c3cc(OCc4ccccc4)nn3C)nc21 (racemic)	–	14%	> 5000 nM	21.5 nM	5%	> 5000 nM	1200 nM	56
CC1CN2C(=O)N(Cc3ccccc3)c3nc(-c4cc(OCc5ccccc5)nn4C)[nH]c3C2=N1 (racemic)	–	13%	> 5000 nM	44.8 nM	–	2010 nM	2560 nM	57
CCC1CN2C(=O)N(Cc3ccccc3)c3nc(-c4cc(OCc5ccccc5)nn4C)[nH]c3C2=N1 (racemic)	–	12%	> 5000 nM	39.8 nM	–	2130 nM	1680 nM	42
C=CCN1C(=O)N2CC(CC)N=C2c2[nH]c(-c3cc(OC)no3)nc21 (racemic)	14.6 nM	25%	> 5000 nM	1.93 nM	–	1520 nM	3020 nM	–
CCC1CN2C(=O)N(Cc3ccccc3)c3nc(-c4cc(OC)no4)[nH]c3C2=N1 (racemic)	25.3 nM	18%	> 5000 nM	2.71 nM	12%	> 5000 nM	485 nM	–
